In the library only some 3% were active in any assay of this set; here they are far more common.
PKD1 inh – inhibitors of human PKD1 kinase; PKD1 kinase fluorescence polarization assay; inhibition, % (no concentration beside the values); 200,000 compounds, 0.056% hits; AID 797; in the data active means inhibition above about 50%
Target sequence (Q15139 whole entry, looked up): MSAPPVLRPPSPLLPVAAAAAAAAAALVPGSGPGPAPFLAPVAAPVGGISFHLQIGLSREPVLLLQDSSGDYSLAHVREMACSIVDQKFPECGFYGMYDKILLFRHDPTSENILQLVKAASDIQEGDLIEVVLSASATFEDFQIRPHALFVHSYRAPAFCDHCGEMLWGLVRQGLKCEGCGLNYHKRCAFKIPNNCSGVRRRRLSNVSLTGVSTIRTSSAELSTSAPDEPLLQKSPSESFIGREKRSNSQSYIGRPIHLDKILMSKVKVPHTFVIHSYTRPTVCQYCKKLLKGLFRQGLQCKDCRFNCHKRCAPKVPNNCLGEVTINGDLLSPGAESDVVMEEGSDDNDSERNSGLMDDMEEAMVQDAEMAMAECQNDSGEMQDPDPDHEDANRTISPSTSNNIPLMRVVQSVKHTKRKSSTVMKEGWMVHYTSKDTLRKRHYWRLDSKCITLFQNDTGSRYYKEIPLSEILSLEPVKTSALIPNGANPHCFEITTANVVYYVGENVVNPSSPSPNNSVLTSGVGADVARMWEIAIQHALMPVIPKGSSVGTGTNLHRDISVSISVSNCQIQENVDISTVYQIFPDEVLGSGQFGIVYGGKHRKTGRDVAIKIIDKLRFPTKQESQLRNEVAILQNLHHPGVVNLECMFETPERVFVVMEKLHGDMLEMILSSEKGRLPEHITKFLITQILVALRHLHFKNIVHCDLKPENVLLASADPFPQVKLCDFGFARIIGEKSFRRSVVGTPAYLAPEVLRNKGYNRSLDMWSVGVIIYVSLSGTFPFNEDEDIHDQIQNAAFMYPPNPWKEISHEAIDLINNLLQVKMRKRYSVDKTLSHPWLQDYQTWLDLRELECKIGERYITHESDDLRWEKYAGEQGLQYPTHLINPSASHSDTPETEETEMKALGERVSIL
Rad51 HR inh – blocks human Rad51 in homologous recombination. AID 1385. 200,000 compounds, 0.085% hits. hRad51 DNA strand exchange, fluorescence dequenching. Q06609. inhibition, % at 10 µM;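 active means inhibition above 40% at the single screening dose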
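System: hRad51 filaments on single-stranded DNA; reagent: Fluorescein- and BHQ1-tagged 47-mer duplex; compound dosing: one concentration, 10 µM final; timing: filaments 15 min 37 °C, then compound 30 min; measured by: fluorescein emission 520 nm, excitation 485 nm; benchmarks: per-plate controls and blanks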
ROMK primary – human ROMK K+ channel modulation, primary screen | P48048 | Tet-inducible ROMK, thallium flux fluorescence; actives lie on both sides | B-score at 10 µM | 130,000 compounds, 2% hits | AID 1918;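 active means signal ratio slope over the read window, or its plate-corrected B-score, at least 3 SD from the plate mean, either direction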;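 further: B-score of the F/F0 ratio slope over 7 to 12 s after thallium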
KCC2 mod – KCC2 (human) Cl- transport modulation; KCC2 cells, thallium flux FluoZin-2 fluorescence; 190,000 compounds, 2.2% hits; AID 1456; Q9H2X9; B-score of Tl+ flux slope (higher = more flux/activation; lower = inhibition) at 10 µM;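 active means thallium flux slope and its plate-corrected score both differing from the plate sample mean at a set confidence after two filtering rounds, in either direction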;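 further: slope of fluorescence scaled to starting intensity during 10 to 20 s after thallium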
ROMK retest – retested hit modulating human ROMK potassium channel | shares compounds with ROMK primary | ROMK thallium flux, fluorescence ratio; hits give low values | normalized thallium flux (F/F0 slope) at 10 µM | 3,000 compounds, 54% hits | AID 1917;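 active means Flux at 10 µM at least 3 SD below or above vehicle control mean in one or both replicates; inconclusive means no clear call, values can overlap the other calls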
Numbers stand for hits; . = inactive; ? = inconclusive; / = not tested or not shown.

SMILES	PKD1 inh	Rad51 HR inh	ROMK primary	KCC2 mod	ROMK retest
CCCCC(c1nnnn1C1CCCC1)N1CCN(C2CCCCC2)CC1 (stereo not given)	.	.	-4.1	.	0.063
O=C(O)c1cccc(N/N=C/C2=C(Cl)c3cc(Cl)ccc3SC2)c1	.	.	0.76	.	.
CCCNC(=S)N1CC2(C)CN(C(=O)C(=O)OCC)CC(C)(C1)C2=O	.	.	.	.	/
Cc1cc2cc(CN(Cc3ccco3)C(=O)NCc3ccccc3)c(=O)[nH]c2cc1C	.	.	-5.2	.	0.059
CCCCCCCCNC(=S)NCCN1CCCCC1	.	.	-2.6	.	0.048
CSc1ccc(-c2nc(CSCC(=O)N3CCOCC3)c(C)o2)cc1	.	.	/	/	/
CCOC(=O)/C(C#N)=C\C=C1C=CN(C)C=C1	.	.	/	.	/
NC(=O)CC(NSc1ccccc1[N+](=O)[O-])C(=O)O (stereo not given)	.	.	/	.	/
O=C(Cn1cc[n+](CC(=O)c2ccc(Cl)cc2Cl)c1)c1ccc(Cl)cc1Cl	/	.	-3	.	.
N#Cc1c(N)nc(SCc2ccncc2)c(C#N)c1-c1cccs1	.	.	/	.	/
O=C(c1cccc(COc2cccc3ccccc23)c1)N1CCCC1	.	.	-3.5	.	.
COc1ccc(/C=C/C(=O)OCC(=O)Nc2ccc(N3CCOCC3)cc2)cc1OC	/	.	/	.	/
CN(C)CCCN(C(=O)c1ccco1)c1nc2ccc(Cl)cc2s1	.	.	-4.1	.	?
CN1C(=O)/C(=C\C=C2/CCCN2C)N(C)C1=S	.	.	.	.	/
Cc1ccc(/C=N/NC(=O)c2ccoc2C)s1	.	.	/	.	/
O=S(=O)(NC1c2cccc3cccc(c23)C1N1CCNCC1)c1ccc(Cl)cc1 (stereo not given)	.	.	.	.	/
Cc1oc(-c2ccccc2Cl)nc1CN1CCCN(C(=O)c2ccco2)CC1	.	.	.	/	/
CCN(CC)CCCn1c(=S)[nH]c2ccccc2c1=O	.	.	/	.	/
C=CCNC(=S)Nc1sc2c(c1C(=O)OCC)CCN(C(=O)OCC)C2	.	.	.	.	/
CS(=O)(=O)n1nc(OC(=O)c2cccc3ccccc23)cc1N	.	.	.	/	/
O=C(C1CCN(CCCc2ccccc2)CC1)N(CCc1ccccc1)Cc1ccccc1	.	/	-5	.	0.05
Oc1c(N=NC(=S)Nc2ccccc2F)c2ccccc2n1Cc1cccc(Cl)c1	.	.	.	.	/
CC/C(C)=N/Nc1nc2c(c(=O)[nH]c(=O)n2C)n1CCc1ccccc1	.	.	/	.	/
CCOC(=O)Cn1nc(C)c(NC(=O)c2ccc(Cl)c([N+](=O)[O-])c2)c1C	.	.	.	/	/
COc1ccc(CS(=O)(=O)c2nc(C)cc(C)c2S(C)(=O)=O)cc1	.	.	.	.	/
SMILES	PKD1 inh	Rad51 HR inh	ROMK primary	KCC2 mod	ROMK retest
COc1cc(CNc2ccc(C)c(C)c2)cc(OC)c1OC	.	.	3.4	.	.
CCOc1ccc(C(=O)c2cc([N+](=O)[O-])ccc2N2CCOCC2)cc1	.	/	6.7	.	.
O=C1c2ccccc2C(=O)N1CCCCN(C(=O)c1cc2ccccc2oc1=O)c1ccc(Cl)cc1	.	.	-2.3	.	.
Cc1ccc(C)c(-n2nnnc2Sc2nnnn2-c2ccccc2)c1	.	.	-4.6	.	0.058
CC1CCN(Cc2c(C(=O)O)nnn2-c2nonc2N)CC1	.	/	.	.	/
CCOC(=O)C1(C(F)(F)F)N=C(c2cccnc2)OC(N2CCCCC2)=N1 (stereo not given)	.	/	.	.	/
CC1CCc2[nH]nc(C(=O)O)c2C1 (stereo not given)	.	.	/	.	/
COCCNC(=S)N1CCc2cc(OC)c(OC)cc2C1COc1ccc(C(C)C)cc1 (stereo not given)	.	.	/	.	/
COc1ccccc1C1=NOC(COc2ccc3c(C)cc(=O)oc3c2)C1 (stereo not given)	/	.	3.3	.	.
CS(=O)(=O)NCC(c1ccco1)N1CCN(c2ccc(F)cc2)CC1 (stereo not given)	.	.	/	.	/
CCN(CC)S(=O)(=O)c1ccc(C(=O)Nc2nnc(-c3ccco3)o2)cc1	.	.	.	.	/
Cc1cc(/C=N/n2cnnc2)c(C)n1-c1ccc(Cl)cc1Cl	.	.	3.2	.	?
CC(=O)c1c(C)[nH]c(C(=O)Nc2nc(C)cs2)c1C	.	.	2.8	.	.
CCOC(=O)C(C)Oc1cccc2c(=O)n(CC(=O)NCc3ccccc3)ccc12 (stereo not given)	/	/	.	.	/
O=C(Nc1ccc(S(=O)(=O)Nc2ccc(F)cc2)cc1)c1ccc(CN2CCOCC2)cc1	.	.	-3.4	.	?
C=CCCN(C(C(=O)OC)C(C)C)S(=O)(=O)c1ccccc1Br (stereo not given)	/	.	/	.	/
O=C(C1CCN(CC2CC=CCC2)CC1)N(CCc1ccccc1)Cc1ccccc1 (stereo not given)	.	.	-2.8	/	0.064
Cc1c(-n2c(SCC(=O)C(C)(C)C)nc3ccccc3c2=O)c(=O)n(-c2ccccc2)n1C	.	.	.	.	/
O=C(Nc1cnc2ccccn2c1=O)c1ccc(Cl)cc1	.	.	/	.	/
COc1ccc(CNC(=O)N2CCN(c3ccc(F)cc3)CC2)cc1Cl	.	.	-3	.	.
CCc1ccc(-c2nc(CSCC(=O)N3CCN(c4ncccn4)CC3)c(C)o2)cc1	.	/	/	/	0.064
Cc1nn(CC(O)COc2ccc3c(c2)CCC3)c(C)c1C (stereo not given)	.	.	-3.7	/	0.066
O=C(N/N=C/c1cn(-c2cccs2)nc1-c1ccccc1)c1ccc(O)cc1	.	.	-3.5	.	0.059
CCCCCCN1C=CC=C/C1=C\C=C(C#N)C#N	/	/	-4.4	.	0.043
COc1cc(/C=C2/C(=O)ON=C2c2ccccc2)ccc1O	.	.	-6.8	.	0.044
SMILES	PKD1 inh	Rad51 HR inh	ROMK primary	KCC2 mod	ROMK retest
O=C(NNC(=S)NC(=O)c1ccco1)c1ccc(NC(=O)c2ccccc2)cc1	.	.	.	.	/
O=C(Nc1ccc(Oc2cccc(C(F)(F)F)c2)nc1)c1cccs1	/	.	/	.	0.064
Cc1ccc2[nH]c(C)c(/C=N/Nc3nc4ccccc4s3)c2c1	.	.	/	.	/
CC(C)(C)n1ncc2c(=O)n(CC(=O)NCc3ccc(F)cc3)cnc21	.	.	3.91	.	.
CCc1ccc2[nH]c(=O)c(CN(Cc3ccccc3OC)C(=O)Nc3ccccc3OC)cc2c1	.	.	0.96	.	.
NC(=O)C(c1ccc(Cl)cc1)c1ccc(Sc2ccccc2)nn1 (stereo not given)	.	.	.	.	/
COCCCNC(=O)c1cccn2c(=O)c3cc4ccccc4cc3nc12	.	.	/	.	0.054
NS(=O)(=O)c1ccc(CNC(=S)NC2CC2)cc1	.	/	.	.	/
CN(C)c1ccc2c3c(ccc(N(C)C)c13)C(=O)OC2	/	/	/	.	.
CCN(CC)C(=O)c1sc(NC(=O)C(Sc2ccccc2)c2ccccc2)c(C(=O)OC(C)C)c1C (stereo not given)	.	.	/	.	/
Cc1cc(C)c(S(=O)(=O)N2CCCOC2CNC(=O)C(=O)NCc2ccncc2)c(C)c1 (stereo not given)	.	.	.	.	/
COc1ccccc1-c1noc(-c2ccccc2C(=O)Nc2ccccc2)n1	.	.	.	/	/
